Test results from ChEMBL document CHEMBL1131138, “A novel class of orally active non-peptide bradykinin B2 receptor antagonists. 3. Discovering bioisosteres of the imidazo[1,2-a] pyridine moiety” (J Med Chem, 1998).

Key:
B2 bradykinin receptor [1] = target: T1, B2 bradykinin receptor (Homo sapiens, UniProt P30411); test: Inhibition specific binding of [3H]BK (1.0 nM) to human Bradykinin receptor B2 which was expressed in CHO (Chinese hamster ovary) cells by 50%.; assay type: cell-based
T1 sequence (P30411 whole entry): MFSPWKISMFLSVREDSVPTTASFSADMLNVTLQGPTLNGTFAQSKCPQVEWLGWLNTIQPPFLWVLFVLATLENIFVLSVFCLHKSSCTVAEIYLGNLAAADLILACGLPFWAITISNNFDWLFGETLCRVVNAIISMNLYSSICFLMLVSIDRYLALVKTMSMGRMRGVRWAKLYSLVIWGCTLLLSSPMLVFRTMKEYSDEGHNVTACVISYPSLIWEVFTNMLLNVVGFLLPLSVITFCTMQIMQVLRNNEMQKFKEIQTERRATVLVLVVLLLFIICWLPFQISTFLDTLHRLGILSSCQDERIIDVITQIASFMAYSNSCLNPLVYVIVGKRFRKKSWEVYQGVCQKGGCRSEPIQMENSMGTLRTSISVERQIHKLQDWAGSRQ
Outline: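 CHO (dhfr−) cells stably expressing human B2 receptor, seeded at 3.0 × 10^4 cells/well and cultured 1 day. Whole cells incubated with 1.0 nM [3H]BK plus compound for 2 h at 4 °C in HEPES/N-methyl-D-glucamine buffer pH 7.2 with bacitracin, enalaprilat and BSA. Washed, solubilized in SDS/NaOH and counted. Nonspecific binding with 1 μM BK; DMSO below 3%; three experiments.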

Cavia porcellus [2] = test: Inhibition of Bradykinin induced Bronchoconstriction in anaesthetized guinea pig at 0.32mg/kg, po; assay type: functional
Outline: (§1)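 Male Hartley guinea pigs (470–750 g), fasted overnight, anesthetized with ip pentobarbital (30 mg/kg) and ventilated at 10 mL/kg, 60 breaths/min. Given alcuronium (0.5 mg/kg iv) and propranolol (10 mg/kg sc). BK 5 μg/kg iv, with bronchoconstriction read as peak pulmonary insufflation pressure (modified Konzett–Rössler).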

B2 bradykinin receptor [3] = target: T2, B2 bradykinin receptor (Cavia porcellus, UniProt O70526); test: Concentration required to inhibit specific binding of [ 3H]BK (0.06 nM) to Bradykinin receptor B2 in guinea pig ileum membrane preparations by 50%.; assay type: cell membranes
T2 sequence (O70526 whole entry): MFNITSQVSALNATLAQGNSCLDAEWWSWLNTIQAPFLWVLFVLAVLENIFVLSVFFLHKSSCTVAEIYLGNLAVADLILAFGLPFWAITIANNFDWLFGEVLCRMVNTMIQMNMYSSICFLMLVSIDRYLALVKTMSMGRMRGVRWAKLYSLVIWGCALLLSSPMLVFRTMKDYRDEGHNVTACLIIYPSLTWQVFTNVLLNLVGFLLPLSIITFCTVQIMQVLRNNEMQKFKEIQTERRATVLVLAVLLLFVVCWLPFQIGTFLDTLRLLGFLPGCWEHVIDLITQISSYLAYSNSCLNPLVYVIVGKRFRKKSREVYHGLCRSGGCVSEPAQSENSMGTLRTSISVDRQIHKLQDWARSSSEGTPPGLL
Outline: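 Ileal membranes from male Hartley guinea pigs (0.2 mg protein/mL) in TES buffer pH 6.8 with phenanthroline, bacitracin, DTT, captopril and BSA. Incubated with 0.06 nM [3H]BK plus compound for 60 min at room temperature, then filtered through GF/B and counted by scintillation.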

Cavia porcellus [4] = test: In vivo inhibition of Bradykinin induced Bronchoconstriction in anaesthetized guinea pig following 1 mg/kg p.o.; assay type: functional; conditions: route oral; outline: as §1
B2 bradykinin receptor [5] = target: T1, B2 bradykinin receptor; test: Concentration required to inhibit specific binding of [3H]BK (1.2 nM) to A-431 cells (human epidermoid carcinoma) which express Bradykinin receptor B2 by 50%.; assay type: cell-based

Compound | IC50 (B2 bradykinin receptor [1]) [nM] | IC50 (B2 bradykinin receptor [3]) [nM] | IC50 (B2 bradykinin receptor [5]) [µM] | inhibition in vivo at 0.32 mg/kg (Cavia porcellus [2]) [%] | inhibition in vivo at 1 mg/kg (Cavia porcellus [4]) [%]
CCn1c(C)nc2c(OCc3c(Cl)ccc(N(C)C(=O)CNC(=O)/C=C/c4ccc(C(=O)NC)cc4)c3Cl)cccc21 | 48 | 8.9 |  |  | 
Cc1ccc2cccc(OCc3c(Cl)ccc(N(C)C(=O)CNC(=O)/C=C/c4ccc(C(=O)Nc5ccccn5)cc4)c3Cl)c2n1 | 30 | 11 |  |  | 
CNC(=O)c1ccc(/C=C/C(=O)NCC(=O)N(C)c2ccc(Cl)c(COc3cccn4c(Br)c(C)nc34)c2Cl)cc1 | 9 |  |  |  | 
CNC(=O)c1ccc(/C=C/C(=O)NCC(=O)N(C)c2ccc(Cl)c(COc3cccc4cnc(C)cc34)c2Cl)cc1 |  | > 10000 | > 10 |  | 
Cc1cnc2cccc(OCc3c(C)ccc(N(C)C(=O)CNC(=O)/C=C/c4ccc(N5CCCC5=O)cc4)c3C)c2n1 | 46 | 2.4 |  |  | 
Cc1ccc2cccc(OCc3c(C)ccc(N(C)C(=O)CNC(=O)/C=C/c4ccc(N5CCCC5=O)nc4)c3C)c2n1 | 39 | 1.4 |  |  | 
CNC(=O)c1ccc(/C=C/C(=O)NCC(=O)N(C)c2ccc(C)c(COc3cccc4ccc(C)nc34)c2C)cn1 | 58 | 2.2 |  |  | 
COc1nc2c(OCc3c(Cl)ccc(N(C)C(=O)CNC(=O)/C=C/c4ccc(C(=O)N(C)C)cc4)c3Cl)cccc2n1C | 14 | 0.94 |  |  | 87.7
CNC(=O)c1ccc(/C=C/C(=O)NCC(=O)N(C)c2ccc(C)c(COc3cccc4c3nc(N(C)C)n4C)c2C)cc1 | 160 | 38 |  |  | 
CCOc1nc2c(OCc3c(C)ccc(N(C)C(=O)CNC(=O)/C=C/c4ccc(C(=O)NC)cc4)c3C)cccc2n1C | 730 | 90 |  |  | 
CNC(=O)c1ccc(/C=C/C(=O)NCC(=O)N(C)c2ccc(C)c(COc3cccc4ncc(C)nc34)c2C)cc1 | 17 | 3.5 |  |  | 
Cc1ccc2cccc(OCc3c(Cl)ccc(N(C)C(=O)CNC(=O)/C=C/c4ccc(C(=O)Nc5ccccc5)cc4)c3Cl)c2n1 | 11 | 6.3 |  |  | 
CNC(=O)c1ccc(/C=C/C(=O)NCC(=O)N(C)c2ccc(C)c(COc3cccc4c3nc(SC)n4C)c2C)cc1 | 79 | 9.5 |  |  | 
Cc1ccc2cccc(OCc3c(Cl)ccc(N(C)C(=O)CNC(=O)/C=C/c4cccnc4)c3Cl)c2n1 | 470 | 0.79 |  | 63.7 | 97.2
CNC(=O)c1ccc(/C=C/C(=O)NCC(=O)N(C)c2ccc(C)c(COc3cccc4ncc(C)nc34)c2C)cn1 | 590 | 18 |  |  | 
Cc1cnc2cccc(OCc3c(Cl)ccc(N(C)C(=O)CNC(=O)/C=C/c4ccc(C(=O)N(C)C)cc4)c3Cl)c2n1 | 44 | 1.9 |  |  | 
CC(=O)Nc1ccc(/C=C/C(=O)NCC(=O)N(C)c2ccc(C)c(COc3cccc4ccc(C)nc34)c2C)cn1 | 8.5 | 0.82 |  | 55.5 | 98.2
CCOC(=O)Cc1nc2c(OCc3c(C)ccc(N(C)C(=O)CNC(=O)/C=C/c4ccc(C(=O)NC)cc4)c3C)cccc2n1C | 8400 | 1100 |  |  | 
Cc1cnc2cccc(OCc3c(C)ccc(N(C)C(=O)CNC(=O)/C=C/c4ccc(C(=O)N(C)C)cc4)c3C)c2n1 | 130 | 4.1 |  |  | 
Cc1ccc2cccc(OCc3c(Cl)ccc(N(C)C(=O)CNC(=O)/C=C/c4ccc(C(=O)Nc5cccnc5)cc4)c3Cl)c2n1 | 7.5 | 0.62 |  |  | 46.8
Cc1ccc2cccc(OCc3c(Cl)ccc(N(C)C(=O)CNC(=O)/C=C/c4ccccc4)c3Cl)c2n1 | 340 | 0.69 |  |  | 25.2
CNC(=O)c1ccc(/C=C/C(=O)NCC(=O)N(C)c2ccc(C)c(COc3cccc4c3nc(NC)n4C)c2C)cc1 | 670 | 94 |  |  | 
Cc1cnc2cccc(OCc3c(Cl)ccc(N(C)C(=O)CNC(=O)/C=C/c4ccc(N5CCCC5=O)cc4)c3Cl)c2n1 | 26 | 1.1 |  |  | 
CC(=O)Nc1ccc(/C=C/C(=O)NCC(=O)N(C)c2ccc(C)c(COc3cccc4ncc(C)nc34)c2C)cn1 | 130 | 48 |  |  | 
CNC(=O)c1ccc(/C=C/C(=O)NCC(=O)N(C)c2ccc(Cl)c(COc3cccc4c(C)c(C)oc34)c2Cl)cc1 | 270 | 23 |  |  | 
CNC(=O)c1ccc(/C=C/C(=O)NCC(=O)N(C)c2ccc(Cl)c(COc3cccc4c3nc(-c3ccccc3)n4C)c2Cl)cc1 | > 1000 | 510 |  |  | 
COc1nc2c(OCc3c(C)ccc(N(C)C(=O)CNC(=O)/C=C/c4ccc(NC(C)=O)nc4)c3C)cccc2n1C | 8.5 | 0.94 |  | 75.2 | 98.4
CNC(=O)c1ccc(/C=C/C(=O)NCC(=O)N(C)c2ccc(C)c(COc3cccc4c3nc(C(C)=O)n4C)c2C)cc1 | 94 | 200 |  |  | 
Cc1ccc2cccc(OCc3c(C)ccc(N(C)C(=O)CNC(=O)/C=C/c4ccc(N5CCCC5=O)cc4)c3C)c2n1 | 9.3 | 0.47 |  | 75.7 | 94.9
CNC(=O)c1ccc(/C=C/C(=O)NCC(=O)N(C)c2ccc(C)c(COc3cccc4c3nc(COC)n4C)c2C)cc1 | 9100 | 1000 |  |  | 

More lines, main results first:

IC50 (B2 bradykinin receptor [1]) [nM] | IC50 (B2 bradykinin receptor [3]) [nM] | IC50 (B2 bradykinin receptor [5]) [µM] | Compound | inhibition in vivo at 0.32 mg/kg (Cavia porcellus [2]) [%] | inhibition in vivo at 1 mg/kg (Cavia porcellus [4]) [%]
5.2 | 0.13 |  | Cc1ccc2cccc(OCc3c(Cl)ccc(N(C)C(=O)CNC(=O)/C=C/c4ccc(N5CCCC5=O)nc4)c3Cl)c2n1 | 68.6 | 89.9
3.2 | 0.55 |  | Cc1ccc2cccc(OCc3c(Cl)ccc(N(C)C(=O)CNC(=O)/C=C/c4ccc(N5CCCC5=O)cc4)c3Cl)c2n1 | 44.7 | 85.3
0.51 | 0.76 |  | Cc1ccc2cccc(OCc3c(Cl)ccc(N(C)C(=O)CNC(=O)/C=C/c4ccc(/C=C/c5ccncc5)nc4)c3Cl)c2n1 | 43.6 | 87.3
2.2 |  |  | Cc1nc2c(OCc3c(Cl)ccc(N(C)C(=O)CNC(=O)/C=C/c4ccc(C(=O)N(C)C)cc4)c3Cl)cccn2c1Br |  | 
2.5 | 15 |  | Cc1ccc2cccc(OCc3c(Cl)ccc(N(C)C(=O)CNC(=O)/C=C/c4ccc(C(=O)Nc5ccncc5)nc4)c3Cl)c2n1 |  | 60
4.8 | 0.97 |  | CNC(=O)c1ccc(/C=C/C(=O)NCC(=O)N(C)c2ccc(C)c(COc3cccc4ccc(C)nc34)c2C)cc1 | 79 | 90.5
3.9 | 1.3 |  | Cc1ccc2cccc(OCc3c(Cl)ccc(N(C)C(=O)CNC(=O)/C=C/c4ccc(C(=O)N(C)C)cc4)c3Cl)c2n1 | 50.8 | 89.7
1.8 | 1.1 |  | Cc1ccc2cccc(OCc3c(Cl)ccc(N(C)C(=O)CNC(=O)/C=C/c4ccc(C(=O)Nc5ccncc5)cc4)c3Cl)c2n1 |  | 29.5
4.2 | 0.65 |  | COc1nc2c(OCc3c(Cl)ccc(N(C)C(=O)CNC(=O)/C=C/c4ccc(NC(C)=O)nc4)c3Cl)cccc2n1C |  | 55.4
2.8 | 3.3 |  | Cc1ccc2cccc(OCc3c(Cl)ccc(N(C)C(=O)CNC(=O)/C=C/c4ccc(NC(=O)c5ccncc5)nc4)c3Cl)c2n1 |  | 68.8
4.6 | 0.68 |  | CNC(=O)c1ccc(/C=C/C(=O)NCC(=O)N(C)c2ccc(Cl)c(COc3cccc4ccc(C)nc34)c2Cl)cn1 | 68.4 | 93.9
1.4 | 0.46 |  | CC(=O)Nc1ccc(/C=C/C(=O)NCC(=O)N(C)c2ccc(Cl)c(COc3cccc4ccc(C)nc34)c2Cl)cn1 [FR-173657] | 73.2 | 94.4
1.9 | 0.5 |  | CC(=O)Nc1ccc(/C=C/C(=O)NCC(=O)N(C)c2ccc(Cl)c(COc3cccc4ccc(C)nc34)c2Cl)cc1 | 33.2 | 80
